Records with an inconclusive call do not appear. Activity calls are given as the source filed them.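 Rule for the calls, unless noted: active = inhibition over a set limit, the all-compound mean plus 3 SD, in both replicate runs; inconclusive = over that limit in just one replicate run; inactive = at or under that limit in both runs.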 Non-standard residues stand in square brackets, D forms with d. Residues, ends and D or L forms follow the SMILES beside them. ξ: configuration not given here. *: point of attachment. Cbz = O=C(OCc1ccccc1)*; ξV = CC(C)C(N)C(=O)O; OtBu = CC(C)(C)O*
Legend:
[1] = OD615 S. cerevisiae growth inhibition, permissive medium, pilot counter-assay, permissive growth control for S. cerevisiae lifespan shortening project (AID 705;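 active = growth inhibition above 25% in both replicates, a cutoff set 3 SD above the mean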); conditions: OD615, 24 h, at 10 µM, stronger effect = higher value
In short: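 System: S. cerevisiae with engineered DeaD lifespan system / Measured by: absorbance (optical density) at 615 nm / Read-out: reduction in yeast growth (OD615) / Times: 4 h cell pre-growth, 24 h exposure at 30 °C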

[2] = Restrictive medium S. cerevisiae growth inhibition, OD615, pilot screen of yeast lifespan reduction project, restrictive growth control (AID 706;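 active = growth inhibition above a set limit, 3 SD over mean compound inhibition, in both replicates, cut at about 43% in these data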;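 note: modified DeaD lifespan yeast strain shifted to restrictive glucose medium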); conditions: OD615, 48 h, at 10 µM, stronger effect = higher value
In short: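 System: Engineered S. cerevisiae DeaD strain | Buffer or medium: Glucose-based CSMM-D restrictive medium | Schedule: 4 h pre-incubation, 48 h exposure at 30 °C | Technique: Optical density at 615 nm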

[3] = viability gain of MRP-1-high H69AR cells under doxorubicin, pilot screen, MRP-1 activator project, CellTiter-Glo, duplicate (AID 807;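 active = viability increase at or above a cutoff of the median across tested compounds plus 3 SD, cut at about 8.5% in these data, passing the limit was not always enough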;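 note: compound pretreatment 18-22 h then 72 h combined with doxorubicin; 0% = doxorubicin alone and 100% = vehicle without doxorubicin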); conditions: H69AR viability with doxorubicin, CellTiter-Glo luminescence; at 10 µM; stronger effect = higher value
[4] = growth suppression of beta-catenin knockout HCT116, pilot screen, human colon tumor cells (AID 823;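 active = cell viability at or below a set limit in both duplicate runs, the limit being the all-compound median minus 4 SD, cut at about 23% in these data, passing the limit was not always enough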;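 note: 0% = wells killed by 20 µM Hyamine and 100% = untreated DMSO cell wells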); conditions: CellTiter-Glo, 60 h, at 10 µM, stronger effect = lower value
[5] = growth suppression of PTEN-deleted HCT116, pilot screen, cell-based, HCT116 clonal line, CellTiter-Glo (AID 824;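 active = viability at or below 27.92% in each of two runs, the all-compound median minus 4 SD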;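 note: 0% = 20 µM Hyamine control and 100% = vehicle cell control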); conditions: 60 h, at 10 µM, stronger effect = lower value
[6] = inhibitors of the yeast RAM network, pilot screen, dse1pr::URA3 reporter, 5-FOA selection (AID 869);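 note: 0% = DMSO wells with no growth and 100% = 10 µM 1-NA-PP1 with full growth; RAM network block rescues cells from 5-FOA so hits raise OD615 growth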; conditions: S. cerevisiae dse1pr::URA3 5-FOA growth, OD615, 2 d; at 10 µM; stronger effect = higher value; strain carries analog-sensitive mutant Cbk1 kinase
[7] = RAM signaling pathway blockade in yeast – S. cerevisiae, Pdr1DBD-CYC8 efflux-inhibited sensitized strain, primary screen (AID 1298;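 active = RAM network inhibition above 8.4% in each of two replicates, 3 SD over the compound average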;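 note: 0% = DMSO untreated cells without growth and 100% = 10 µM 1-NA-PP1 full growth; higher means more yeast growth rescued from 5-FOA killing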); conditions: S. cerevisiae cbk1-as DSE1-URA3 strain, 5-FOA growth OD615, 2 d; at 50 µM; stronger effect = higher value

Cn1c(Cn2c(=O)sc3ccccc32)nnc1SCC(=O)NCc1ccccc1Cl
inactive: growth inhibition [1] -7.92% | growth inhibition [2] -13.9% | viability increase [3] -1.32% | viability [4] 100% | viability [5] 103% | inhibition [6] 0.62% | RAM network inhibition [7] 3.96%

COc1cccc(Nc2cc(C)nc3nc(C)nn23)c1
inactive: growth inhibition [1] -0.125% | growth inhibition [2] 4.21% | viability increase [3] -1.69% | viability [4] 108% | viability [5] 97.6% | inhibition [6] 1.68% | RAM network inhibition [7] 2.37%

Cn1c(N)c(C(=O)COC(=O)Cc2ccsc2)c(=O)n(C)c1=O
inactive: growth inhibition [1] -10.1% | growth inhibition [2] -0.56% | viability increase [3] -0.79% | viability [4] 93.6% | viability [5] 97.7% | inhibition [6] 0.31% | RAM network inhibition [7] -0.32%

CCOC(=O)N1CCC(NC(=O)CN2C(=O)CSc3ncccc32)CC1
inactive: growth inhibition [1] 0.38% | growth inhibition [2] -5.29% | viability increase [3] -0.23% | viability [4] 104% | viability [5] 99% | inhibition [6] 2.81% | RAM network inhibition [7] 1.48%

COc1cc(C2N(c3ccc(Cl)cc3)C(=O)C3CCCN32)cc(OC)c1OC (stereo unspecified)
inactive: growth inhibition [1] -6.9% | growth inhibition [2] -0.835% | viability increase [3] -2.09% | viability [4] 101% | viability [5] 97.6% | inhibition [6] 2.28% | RAM network inhibition [7] 0.21%

Cc1ccc(CNC(=O)CCCNS(=O)(=O)c2cccc3nonc23)cc1
inactive: growth inhibition [1] -4.66% | growth inhibition [2] 0.525% | viability increase [3] -1.25% | viability [4] 101% | viability [5] 101% | inhibition [6] -0.185% | RAM network inhibition [7] 3%

Cc1ccc(-c2nc3cccnc3o2)cc1NC(=O)COc1ccc(Cl)cc1C
active: viability [4] 17.5% | viability [5] 4.66%
inactive: growth inhibition [1] -19.4% | growth inhibition [2] -8.21% | viability increase [3] -8.36% | inhibition [6] 1.5% | RAM network inhibition [7] 8.1%

CC(=O)c1cccc(NC(=O)c2cc(C)no2)c1
inactive: growth inhibition [1] -4.53% | growth inhibition [2] -12.4% | viability increase [3] -1.41% | viability [4] 98.9% | viability [5] 92.5% | inhibition [6] 1.26% | RAM network inhibition [7] -1.99%

CC1CCCC(NC(=O)Cn2cc3c(n2)CCCCC3)C1C (stereo unspecified)
inactive: growth inhibition [1] -16% | growth inhibition [2] -6.99% | viability increase [3] 0.62% | viability [4] 95.7% | viability [5] 90.8% | inhibition [6] -0.355% | RAM network inhibition [7] 0.1%

Cc1ccc2oc3c(c(=O)c2c1)C(c1cccc(O)c1)N(c1ccccn1)C3=O (stereo unspecified)
inactive: growth inhibition [1] -2.51% | growth inhibition [2] -0.22% | viability increase [3] -2.59% | viability [4] 79.4% | viability [5] 68.2% | inhibition [6] 1.81% | RAM network inhibition [7] 4.84%

C=CCc1cc(/C=N/n2cnnc2)cc(OCC)c1O
inactive: growth inhibition [1] -10.7% | growth inhibition [2] -1.86% | viability increase [3] -2.46% | viability [4] 102% | viability [5] 94.7% | inhibition [6] 0.925% | RAM network inhibition [7] 0.6%

Cn1c(SCC(=O)N2CCCCCC2)nc2c([nH]c3ccccc32)c1=O
inactive: growth inhibition [1] -14.3% | growth inhibition [2] -27.8% | viability increase [3] -5.85% | viability [4] 89% | viability [5] 86.7% | inhibition [6] 3.46% | RAM network inhibition [7] 8.37%

COc1ccc(OC)c2[nH]c(=O)c(CCNC(=O)c3cc4ccccc4o3)cc12
inactive: growth inhibition [1] -6.5% | growth inhibition [2] -3.6% | viability increase [3] 2.38% | viability [4] 87.8% | viability [5] 94.7% | inhibition [6] 0.6% | RAM network inhibition [7] 7.96%

O=C(Cn1c(=O)[nH]c2ccsc2c1=O)NC1CCCCC1
inactive: growth inhibition [1] -3.32% | growth inhibition [2] -5.46% | viability increase [3] 0.65% | viability [4] 94.9% | viability [5] 93.9% | inhibition [6] 1.41% | RAM network inhibition [7] -1.43%

COc1ccc(C(=O)/C(C)=N/O)cc1OC
inactive: growth inhibition [1] -15.6% | growth inhibition [2] -1.75% | viability increase [3] -0.59% | viability [4] 90.5% | viability [5] 88.6% | inhibition [6] 1.42% | RAM network inhibition [7] 2.98%

Clc1ccc(C2CC(c3cccs3)n3ncnc3N2)c(Cl)c1 (stereo unspecified)
inactive: growth inhibition [1] -5.32% | growth inhibition [2] 17.4% | viability increase [3] -4.06% | viability [4] 78.7% | viability [5] 69.3% | inhibition [6] 2.1% | RAM network inhibition [7] 2.15%

Cc1ccc(C(=O)NCc2ccco2)cc1S(=O)(=O)N1CCCCC1
inactive: growth inhibition [1] -11.6% | growth inhibition [2] -5.65% | viability increase [3] -5.21% | viability [4] 82.9% | viability [5] 85.5% | inhibition [6] 3% | RAM network inhibition [7] 6.81%

O=C(CC1(O)C(=O)Nc2ccccc21)c1ccccc1 (stereo unspecified)
inactive: growth inhibition [1] 1.47% | growth inhibition [2] -8.37% | viability increase [3] -3.28% | viability [4] 92.2% | viability [5] 96.7% | inhibition [6] 0.055% | RAM network inhibition [7] -1.83%

Cn1ccnc1-c1nc2ccccc2[nH]c1=O
inactive: growth inhibition [1] -6.04% | growth inhibition [2] -15.6% | viability increase [3] -1.95% | viability [4] 101% | viability [5] 95.5% | inhibition [6] -0.695% | RAM network inhibition [7] -0.73%

COc1ccc(Cl)cc1C(=O)NCC(c1ccco1)N1CCCC1 (stereo unspecified)
inactive: growth inhibition [1] -8.88% | growth inhibition [2] -4.32% | viability increase [3] -3.47% | viability [4] 81% | viability [5] 80.7% | inhibition [6] 2.23% | RAM network inhibition [7] 10.1%

CC(C)C(NC(=O)OCc1ccccc1)C(=O)NCC(=O)OC(C)(C)C (stereo unspecified) (Cbz-[ξV]-Gly-OtBu)
inactive: growth inhibition [1] -5.84% | growth inhibition [2] -2.87% | viability increase [3] 0.2% | viability [4] 96.6% | viability [5] 95.2% | inhibition [6] 1.82% | RAM network inhibition [7] 3.16%

COc1ccc(C(=O)N(Cc2nc(-c3ccc(C)cc3)no2)C(C)C)cc1OC
inactive: growth inhibition [1] -12.1% | growth inhibition [2] -6.13% | viability increase [3] 1.37% | viability [4] 93.6% | viability [5] 79.3% | inhibition [6] 3.8% | RAM network inhibition [7] 5.36%

CCCCc1ccc(NC(=O)OC)cc1
inactive: growth inhibition [1] 1.49% | growth inhibition [2] 10.8% | viability increase [3] 3.48% | viability [4] 104% | viability [5] 90.6% | inhibition [6] 2.21% | RAM network inhibition [7] -2%

CCOC(=O)CON1C(=O)C(C)(C)N(OCC(=O)OCC)C(=O)C1(C)C
inactive: growth inhibition [1] -0.865% | growth inhibition [2] -9.37% | viability increase [3] -0.75% | viability [4] 104% | viability [5] 101% | inhibition [6] 0.38% | RAM network inhibition [7] 1.33%

CC(=O)C1=C(C)NC(SCC(N)=O)=C(C#N)C1c1cccnc1 (stereo unspecified)
inactive: growth inhibition [1] 6.58% | growth inhibition [2] 20.8% | viability increase [3] 1.67% | viability [4] 104% | viability [5] 101% | inhibition [6] 1.12% | RAM network inhibition [7] 1.65%

O=S(=O)(c1cccc(-c2nnc(-c3cccnc3)o2)c1)N1CCCCC1
inactive: growth inhibition [1] 1.58% | growth inhibition [2] -5.17% | viability increase [3] -3.4% | viability [4] 86.9% | viability [5] 84.7% | inhibition [6] 1.22% | RAM network inhibition [7] 2.99%

Cc1c(C(=O)NCc2cccnc2)sc2nc(-c3ccc(F)cc3)cn12
inactive: growth inhibition [1] -6.33% | growth inhibition [2] 22.2% | viability increase [3] 0.45% | viability [4] 77.3% | viability [5] 78% | inhibition [6] 1.01% | RAM network inhibition [7] 2.56%

O=C(Cn1c(CN2CCCCC2)nc2ccccc2c1=O)NC1CCCCC1
inactive: growth inhibition [1] -7.65% | growth inhibition [2] -24.4% | viability increase [3] -2.4% | viability [4] 95.4% | viability [5] 88% | inhibition [6] -0.59% | RAM network inhibition [7] -1.71%

CCCCCn1c(N2CCC(Cc3ccccc3)CC2)nc2c1c(=O)[nH]c(=O)n2C
inactive: growth inhibition [1] -14.9% | growth inhibition [2] -29.9% | viability increase [3] -8.6% | inhibition [6] 1.22% | RAM network inhibition [7] 7.3%
active: viability [4] 15.1% | viability [5] 12.8%

CCOc1ccc(-c2noc(CCC(=O)O)n2)cc1
inactive: growth inhibition [1] 6.08% | growth inhibition [2] -3.1% | viability increase [3] 0.28% | viability [4] 102% | viability [5] 95.1% | inhibition [6] 1.56% | RAM network inhibition [7] 0.42%

O=C(NCCC1=CCCCC1)C1CCCN(S(=O)(=O)c2cccc3cccnc23)C1 (stereo unspecified)
inactive: growth inhibition [1] -14.8% | growth inhibition [2] -12.7% | viability increase [3] -1.42% | viability [4] 89% | viability [5] 80.6% | inhibition [6] 2.14% | RAM network inhibition [7] 5.84%

Nc1cccc(C(=O)Nc2ccc(N)cc2Cl)c1
inactive: growth inhibition [1] -18.5% | growth inhibition [2] -7.93% | viability increase [3] -0.9% | viability [4] 103% | viability [5] 106% | inhibition [6] 2.42% | RAM network inhibition [7] 2.91%

CC1CC(C(O)c2ccccn2)C(=O)C(C(O)c2ccccn2)C1 (stereo unspecified)
inactive: growth inhibition [1] 9.67% | growth inhibition [2] -1.25% | viability increase [3] -3.28% | viability [4] 97.8% | viability [5] 90.3% | inhibition [6] 0.35% | RAM network inhibition [7] -0.58%
